Source: ChEMBL document CHEMBL2202977, “Optimization and structure-activity relationships of a series of potent inhibitors of methicillin-resistant Staphylococcus aureus (MRSA) pyruvate kinase as novel antimicrobial agents” (Bioorg Med Chem, 2012)
In brackets after ≈: the same amount, converted by molar mass.

Tests used:
[1] = molecular target: T1, Pyruvate kinase (Staphylococcus aureus (strain MRSA252)) (UniProt Q6GG09); experiment: Inhibition of methicillin-resistant Staphylococcus aureus 252 pyruvate kinase at 10 uM by LDH assay; details: Staphylococcus aureus subsp. aureus MRSA252
T1 sequence (whole entry): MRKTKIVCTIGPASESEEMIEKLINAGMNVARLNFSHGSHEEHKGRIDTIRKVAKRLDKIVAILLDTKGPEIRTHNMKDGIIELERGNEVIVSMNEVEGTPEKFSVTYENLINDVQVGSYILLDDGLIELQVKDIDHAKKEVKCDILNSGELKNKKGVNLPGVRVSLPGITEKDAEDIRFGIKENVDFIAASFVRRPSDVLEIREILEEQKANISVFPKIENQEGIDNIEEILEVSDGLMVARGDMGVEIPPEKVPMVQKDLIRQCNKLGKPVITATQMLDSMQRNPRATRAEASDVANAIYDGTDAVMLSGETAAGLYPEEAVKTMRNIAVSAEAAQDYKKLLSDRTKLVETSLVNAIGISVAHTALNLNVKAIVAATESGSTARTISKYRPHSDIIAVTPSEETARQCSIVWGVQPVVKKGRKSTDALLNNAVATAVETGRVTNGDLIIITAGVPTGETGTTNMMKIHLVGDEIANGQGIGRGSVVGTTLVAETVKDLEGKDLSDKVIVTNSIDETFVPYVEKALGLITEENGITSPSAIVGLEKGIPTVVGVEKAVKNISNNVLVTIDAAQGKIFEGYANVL
In short: (§1)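 MRSA pyruvate kinase activity was measured by a previously described procedure. IC50 was calculated from triplicate 15-point titrations, or averaged over n such determinations. Where no IC50 was obtained, the value is % inhibition at the highest concentration tested.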

THP-1 [2] = experiment: Cytotoxicity against human THP1 cells assessed as cell death at 6.25 uM after 24 hrs by MTS assay; assay type: cell-based; details: thp-1, 24 h
In short: (§2)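 THP-1 cells were exposed to test agent at 25 µM and 6.25 µM. Read-out was percentage of dead cells.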

THP-1 [3] = experiment: Cytotoxicity against human THP1 cells assessed as cell death at 25 uM after 24 hrs by MTS assay; assay type: cell-based; details: thp-1, 24 h; in short: as §2
Staphylococcus aureus [4] = experiment: Antimicrobial activity against Staphylococcus aureus RN4220 after 24 hrs broth microdilution method; assay type: functional
In short: (§3)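 MIC taken as the minimum concentration giving >98% growth inhibition of the named S. aureus strain (RN4220, ATCC 25923 or ATCC 29213). Values are single determinations or averages of n determinations. Vancomycin was run as control.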

Staphylococcus aureus [5] = experiment: Antimicrobial activity against Staphylococcus aureus ATCC 25923 after 24 hrs broth microdilution method; assay type: functional; in short: as §3
Pyruvate kinase = molecular target: T2, Pyruvate kinase (Staphylococcus aureus (strain MRSA252), UniProt Q6GG09); experiment: Inhibition of methicillin-resistant Staphylococcus aureus 252 pyruvate kinase by LDH assay; design: species or system Staphylococcus aureus subsp. aureus MRSA252; in short: as §1
T2 sequence (Q6GG09 whole entry): T1 sequence (whole entry)

[6] = molecular target: Pyruvate kinase PKLR (Homo sapiens) (UniProt P30613); experiment: Inhibition of human pyruvate kinase L at 10 uM by LDH assay
Sequence of Pyruvate kinase PKLR (Homo sapiens) (P30613 whole entry, looked up, canonical isoform): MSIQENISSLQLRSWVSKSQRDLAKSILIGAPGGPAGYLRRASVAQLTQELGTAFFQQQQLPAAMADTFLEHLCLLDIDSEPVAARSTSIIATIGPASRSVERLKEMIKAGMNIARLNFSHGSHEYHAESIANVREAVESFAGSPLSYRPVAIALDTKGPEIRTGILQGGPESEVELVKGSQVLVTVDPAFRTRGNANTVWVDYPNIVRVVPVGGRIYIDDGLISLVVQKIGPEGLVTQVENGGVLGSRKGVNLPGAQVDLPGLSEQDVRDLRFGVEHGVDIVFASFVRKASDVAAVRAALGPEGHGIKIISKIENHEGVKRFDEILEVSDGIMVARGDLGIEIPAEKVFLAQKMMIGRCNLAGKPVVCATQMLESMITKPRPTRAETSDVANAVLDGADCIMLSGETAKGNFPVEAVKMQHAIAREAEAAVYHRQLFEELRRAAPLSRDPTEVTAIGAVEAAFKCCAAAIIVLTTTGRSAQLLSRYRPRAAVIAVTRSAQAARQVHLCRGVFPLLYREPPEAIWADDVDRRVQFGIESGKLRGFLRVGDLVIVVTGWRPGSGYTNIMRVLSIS
In short: (§4)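 Selected compounds were tested against mammalian PK isoforms M1, M2, R and L at the highest concentration, 10 µM. Results are given as percent inhibition.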

[7] = molecular target: Pyruvate kinase PKM (Homo sapiens) (UniProt P14618); experiment: Inhibition of human pyruvate kinase M2 at 10 uM by LDH assay; in short: as §4
Sequence of Pyruvate kinase PKM (Homo sapiens) (P14618 2-531 limits assumed): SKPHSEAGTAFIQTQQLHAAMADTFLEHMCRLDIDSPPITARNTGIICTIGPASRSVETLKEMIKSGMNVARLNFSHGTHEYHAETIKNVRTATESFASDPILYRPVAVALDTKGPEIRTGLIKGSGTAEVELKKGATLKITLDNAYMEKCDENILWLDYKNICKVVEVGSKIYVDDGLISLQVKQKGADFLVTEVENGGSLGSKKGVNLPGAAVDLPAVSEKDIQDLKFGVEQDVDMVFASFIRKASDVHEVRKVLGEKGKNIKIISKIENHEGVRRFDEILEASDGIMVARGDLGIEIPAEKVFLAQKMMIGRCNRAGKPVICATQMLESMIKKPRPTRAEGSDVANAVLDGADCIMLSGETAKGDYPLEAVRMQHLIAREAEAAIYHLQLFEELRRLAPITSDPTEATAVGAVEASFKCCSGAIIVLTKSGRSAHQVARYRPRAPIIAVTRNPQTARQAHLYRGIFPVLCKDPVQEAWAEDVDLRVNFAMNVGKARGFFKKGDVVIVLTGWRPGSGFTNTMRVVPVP

[8] = molecular target: Pyruvate kinase PKLR (Homo sapiens) (UniProt P30613); experiment: Inhibition of human pyruvate kinase R at 10 uM by LDH assay; in short: as §4
[9] = molecular target: Pyruvate kinase PKM (Homo sapiens) (UniProt P14618); experiment: Inhibition of human pyruvate kinase M1 at 10 uM by LDH assay; in short: as §4
Staphylococcus aureus [10] = experiment: Antimicrobial activity against Staphylococcus aureus ATCC 29213 after 24 hrs broth microdilution method; assay type: functional; in short: as §3
[11] = molecular target: T1, Pyruvate kinase (Staphylococcus aureus (strain MRSA252)); experiment: Inhibition of methicillin-resistant Staphylococcus aureus 252 pyruvate kinase at 1 uM by LDH assay; details: Staphylococcus aureus subsp. aureus MRSA252; in short: as §1
[12] = molecular target: T1, Pyruvate kinase (Staphylococcus aureus (strain MRSA252)); experiment: Inhibition of methicillin-resistant Staphylococcus aureus 252 pyruvate kinase at 0.5 uM by LDH assay; details: Staphylococcus aureus subsp. aureus MRSA252; in short: as §1

`CC(C)(C)/C(=N/NC(=O)c1cc(Br)ccc1O)c1cc2ccccc2[nH]1` gave an inhibition [1] of 0%, an Activity (THP-1 [2]) of 42% and an Activity (THP-1 [3]) of 50%. For the same compound, the “MIC>98” value (Staphylococcus aureus [4]) was 83 mg/L (≈ 200 µM).

In the case of `C/C(=N\NC(=O)c1cc(Br)ccc1O)c1cc2ccc(Br)cc2[nH]1`, the “MIC>98” value (Staphylococcus aureus [5]) is reported as over 64 mg/L and the IC50 (Pyruvate kinase) is reported as 0.024 µM.

Compound `O=C(NN=C(c1ccccc1)c1cc2ccccc2[nH]1)c1cc(Br)ccc1O` has an inhibition [6] of 5.6%, an inhibition [7] of 4.8% and an inhibition [8] of 13.4%. It also gave an inhibition [9] of 11.2%, an inhibition [1] of 97.6% and an Activity (THP-1 [2]) of 43%. The Activity (THP-1 [3]) was 83%, the “MIC>98” value (Staphylococcus aureus [4]) was 1.4 mg/L (≈ 3.22 µM) and the IC50 (Pyruvate kinase) was 0.445 µM.

`Cn1c(/C(=N\NC(=O)c2cc(Br)ccc2O)C(C)(C)C)cc2ccccc21` was tested, and the inhibition [1] was 0%, the Activity (THP-1 [2]) was 25% and the Activity (THP-1 [3]) was 73%. For the same compound, the “MIC>98” value (Staphylococcus aureus [4]) was 10.7 mg/L (≈ 25 µM).

With `CC/C(=N\NC(=O)c1cc2ccccc2cc1O)c1cc2c(F)c(F)c(F)cc2n1C` the “MIC>98” value (Staphylococcus aureus [10]) was 32 mg/L (≈ 75.2 µM) and the IC50 (Pyruvate kinase) was 0.052 µM.

With `CC(=NNC(=O)c1cc(Br)ccc1O)c1cc2c(F)c(F)c(F)cc2n1C` (mixture of isomers) the “MIC>98” value (Staphylococcus aureus [10]) was 2 mg/L and the IC50 (Pyruvate kinase) was 0.055 µM.

With `CC/C(=N\NC(=O)c1cc(Br)ccc1O)c1cc2cc(Br)ccc2[nH]1` the “MIC>98” value (Staphylococcus aureus [10]) was 4 mg/L (≈ 8.6 µM) and the IC50 (Pyruvate kinase) was 0.049 µM.

With `COc1ccc(Br)cc1C(=O)N/N=C/c1cc2ccccc2[nH]1` the “MIC>98” value (Staphylococcus aureus [10]) was over 64 mg/L and the IC50 (Pyruvate kinase) was 0.451 µM.

`CCOCOc1ccccc1C(=O)N/N=C(\C)c1cc2cc(Br)ccc2[nH]1` was tested, and the “MIC>98” value (Staphylococcus aureus [10]) was over 64 mg/L and the IC50 (Pyruvate kinase) was 0.251 µM.

In the case of `C/C(=N\NC(=O)c1cc(Cl)ccc1O)c1cc2ccccc2[nH]1`, the inhibition [11] is reported as 36% and the “MIC>98” value (Staphylococcus aureus [4]) is reported as over 64 mg/L.

In the case of `C/C(=N\NC(=O)c1cc2ccccc2cc1O)c1cc2cc(Br)ccc2[nH]1`, the “MIC>98” value (Staphylococcus aureus [10]) is reported as over 64 mg/L and the IC50 (Pyruvate kinase) is reported as 0.026 µM.

`CC(=NNC(=O)c1cc(Br)ccc1O)c1nc2ccccc2o1` (mixture of isomers) was tested, and the inhibition [12] was 26% and the “MIC>98” value (Staphylococcus aureus [10]) was over 150 mg/L.

In the case of `CCOc1ccc(Br)cc1C(=O)N/N=C(\C)c1cc2ccccc2[nH]1`, the “MIC>98” value (Staphylococcus aureus [10]) is reported as over 64 mg/L and the IC50 (Pyruvate kinase) is reported as 0.063 µM.

In the case of `C/C(=N\NC(=O)c1cc(Br)ccc1O)c1cc2cc(O)ccc2[nH]1`, the “MIC>98” value (Staphylococcus aureus [5]) is reported as over 64 mg/L and the IC50 (Pyruvate kinase) is reported as 0.214 µM.

`CC(=NNC(=O)c1ccc(Br)cc1O)c1cc2ccccc2n1C` (mixture of isomers) was tested, and the inhibition [12] was 61% and the “MIC>98” value (Staphylococcus aureus [4]) was 4.8 mg/L.

For `C/C(=N\NC(=O)c1cc2ccccc2cc1O)c1cc2c(F)c(F)c(F)cc2n1C`, the “MIC>98” value (Staphylococcus aureus [10]) was over 64 mg/L and the IC50 (Pyruvate kinase) was 0.059 µM.

With `C/C(=N\NC(=O)c1cc(Br)ccc1O)c1cc2cc(-c3ccccc3)ccc2[nH]1` the inhibition [11] was 0% and the “MIC>98” value (Staphylococcus aureus [4]) was over 90 mg/L.

For `COc1c(Br)cc(Br)cc1C(=O)N/N=C(\C)c1cc2ccccc2[nH]1`, the inhibition [11] was 57% and the “MIC>98” value (Staphylococcus aureus [5]) was over 93 mg/L.

`CC/C(=N\NC(=O)c1cc2ccccc2cc1O)c1cc2cc(Br)ccc2[nH]1` was tested, and the inhibition [6] was -0.2%, the inhibition [7] was 3% and the inhibition [8] was -3.4%. The inhibition [9] was 5.6%, the inhibition [1] was 99.6% and the “MIC>98” value (Staphylococcus aureus [10]) was 16 mg/L (≈ 36.7 µM). The IC50 (Pyruvate kinase) was 0.018 µM.

In the case of `CCC(=NNC(=O)c1cc(Br)ccc1O)c1cc2cc(Br)ccc2n1C` (mixture of isomers), the “MIC>98” value (Staphylococcus aureus [10]) is reported as 2 mg/L and the IC50 (Pyruvate kinase) is reported as 0.168 µM.

For `CC(=NNC(=O)c1cc(Br)ccc1O)c1cc2cc(O)ccc2n1C` (mixture of isomers), the inhibition [11] was 54% and the “MIC>98” value (Staphylococcus aureus [5]) was over 64 mg/L.

`CC(=NNC(=O)c1cc(Br)ccc1O)c1cc2ccccc2n1C` (mixture of isomers) was tested, and the inhibition [7] was 0.4%, the inhibition [8] was 2.6% and the inhibition [9] was -3.7%. The inhibition [1] was 96.3%, the “MIC>98” value (Staphylococcus aureus [10]) was 7.7 mg/L and the IC50 (Pyruvate kinase) was 0.381 µM.

`CC/C(=N\NC(=O)c1cc2ccccc2cc1O)c1cc2c(F)c(F)c(F)cc2[nH]1` was tested, and the “MIC>98” value (Staphylococcus aureus [10]) was over 64 mg/L and the IC50 (Pyruvate kinase) was 0.031 µM.

`CCC(=NNC(=O)c1cc2ccccc2cc1O)c1cc2cc(Br)ccc2n1C` (mixture of isomers) showed an inhibition [6] of -5.6%, an inhibition [7] of -0.8% and an inhibition [8] of -0.6%. The inhibition [9] was 0%, the inhibition [1] was 97.7% and the “MIC>98” value (Staphylococcus aureus [10]) was 1 mg/L. The IC50 (Pyruvate kinase) was 0.079 µM.

In the case of `C/C(=N\NC(=O)c1cc(Br)ccc1O)c1cc2cccc(F)c2[nH]1`, the inhibition [12] is reported as 39% and the “MIC>98” value (Staphylococcus aureus [4]) is reported as over 156 mg/L.

In the case of `Cn1c(C(=NNC(=O)c2cc(Br)ccc2O)c2ccccc2)cc2ccccc21` (mixture of isomers), the Activity (THP-1 [2]) is reported as 19%, the Activity (THP-1 [3]) is reported as 78% and the “MIC>98” value (Staphylococcus aureus [4]) is reported as 1.4 mg/L. It also gave an IC50 (Pyruvate kinase) of 6.04 µM.

In the case of `C/C(=N\NC(=O)c1cc2ccccc2cc1O)c1cc2ccccc2[nH]1`, the “MIC>98” value (Staphylococcus aureus [10]) is reported as over 64 mg/L and the IC50 (Pyruvate kinase) is reported as 0.042 µM.

For `COc1ccc(Br)cc1C(=O)N(C)/N=C(\C)c1cc2ccccc2[nH]1`, the inhibition [11] was 33% and the “MIC>98” value (Staphylococcus aureus [5]) was over 80 mg/L.
